Experimental data as given in ChEMBL document CHEMBL1649117, “GRL-02031, a novel nonpeptidic protease inhibitor (PI) containing a stereochemically defined fused cyclopentanyltetrahydrofuran potent against multi-PI-resistant human immunodeficiency virus type 1 in vitro” (Antimicrob Agents Chemother, 2009).

Key:
[1] = system: Human immunodeficiency virus 1; assay: Antiviral activity against HIV1 NL4-3 harboring L23I/K43I/M46I/I50L/G51A/A71V amino acid substitution in protease encoding region infected in human MT4 cells assessed as inhibition of p24 Gag protein production selected at 1 uM of atazanavir by ELISA; type: functional, organism-based; conditions: Human immunodeficiency virus 1, NL4-3, MT4
How it was run: (§1)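 HIV-1NL4-3 (500 TCID50s) was passaged in MT-4 cells, starting at 0.01–0.03 µM PI and raising the drug generally two- to threefold as virus propagated. Cell-free passage used day-7 supernatants. Variants were then tested in MT-4 cells (10^5/ml) with 100 TCID50s, with or without drug, at 37°C. Day-7 p24 Gag was read by chemiluminescent immunoassay; EC50 vs drug-free control; triplicate.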

[2] = system: Human immunodeficiency virus 1; assay: Antiviral activity against HIV1 NL4-3 harboring L10F/L24I/M46I/L63P/A71V/G73S/V82T amino acid substitution in protease encoding region infected in human MT4 cells assessed as inhibition of p24 Gag protein production selected at 5 uM of indinavir by ELISA; type: functional, organism-based; conditions: Human immunodeficiency virus 1, NL4-3, MT4; how it was run: as §1
[3] = system: Human immunodeficiency virus 1; assay: Antiviral activity against HIV1 JSL harboring L10I/L24I/L33F/E35D/M36I/N37S/M46L/I54V/R57K/I62V/L63P/A71V/G73S/82A in protease encoding region infected in human PHA-PBC assessed as inhibition of p24 Gag protein production by ELISA; type: functional, organism-based; conditions: Human immunodeficiency virus 1, JSL
How it was run: (§2)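 Phytohemagglutinin-stimulated PBMs (10^6/ml) infected with 50 TCID50s of each primary isolate, cultured with or without drug in 10-fold serial dilutions. On day 7, supernatant p24 Gag was measured by automated chemiluminescent enzyme immunoassay. […] Triplicate.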

[4] = system: Human immunodeficiency virus 1; assay: Antiviral activity against HIV1 NL4-3 harboring L10F/D30N/K45I/A71V/T74S amino acid substitution in protease encoding region infected in human MT4 cells assessed as inhibition of p24 Gag protein production selected at 5 uM of nelfinavir by ELISA; type: functional, organism-based; conditions: Human immunodeficiency virus 1, NL4-3, MT4; how it was run: as §1
[5] = system: Human immunodeficiency virus 1; assay: Antiviral activity against HIV1 TM harboring L10I/K14R/R41K/M46L/I54V/L63P/A71V/V82A/L90M/I93L in protease encoding region infected in human PHA-PBC assessed as inhibition of p24 Gag protein production by ELISA; type: functional, organism-based; conditions: Human immunodeficiency virus 1, TM; how it was run: as §2
[6] = system: Human immunodeficiency virus 1; assay: Antiviral activity against HIV1 NL4-3 harboring M46I/V82F/I84V amino acid substitution in protease encoding region infected in human MT4 cells assessed as inhibition of p24 Gag protein production selected at 5 uM of ritonavir by ELISA; type: functional, organism-based; conditions: Human immunodeficiency virus 1, NL4-3, MT4; how it was run: as §1
[7] = system: Human immunodeficiency virus 1; assay: Antiviral activity against HIV1 MM harboring L10I/K43T/M46L/I54V/L63P/A71V/V82A/L90M/Q92K in protease encoding region infected in human PHA-PBC assessed as inhibition of p24 Gag protein production by ELISA; type: functional, organism-based; conditions: Human immunodeficiency virus 1, MM; how it was run: as §2
[8] = system: Human immunodeficiency virus 1; assay: Antiviral activity against HIV1 G harboring L10I/V11I/T12E/I15V/L19I/R41K/M46L/L63P/A71T/V82A/L90M in protease encoding region infected in human PHA-PBC assessed as inhibition of p24 Gag protein production by ELISA; type: functional, organism-based; conditions: Human immunodeficiency virus 1, G; how it was run: as §2
[9] = system: Human immunodeficiency virus 1; assay: Antiviral activity against HIV1 B harboring L10I/I15V/E35D/N37E/K45R/I54V/L63P/A71V/V82T/L90M/I93L/C95F in protease encoding region infected in human PHA-PBC assessed as inhibition of p24 Gag protein production by ELISA; type: functional, organism-based; conditions: Human immunodeficiency virus 1, B; how it was run: as §2
[10] = system: Human immunodeficiency virus 1; assay: Antiviral activity against HIV1 MOKW infected in human PHA-PBC assessed as inhibition of p24 Gag protein production by ELISA; type: functional, organism-based; conditions: Human immunodeficiency virus 1, MOKW; how it was run: as §2
[11] = system: Human immunodeficiency virus 1; assay: Antiviral activity against HIV1 NL4-3 harboring L10I/G48V/I54V/L90M amino acid substitution in protease encoding region infected in human MT4 cells assessed as inhibition of p24 Gag protein production selected at 5 uM of saquinavir by ELISA; type: functional, organism-based; conditions: Human immunodeficiency virus 1, NL4-3, MT4; how it was run: as §1
[12] = system: Human immunodeficiency virus 1; assay: Antiviral activity against HIV1 C harboring L10I/I15V/K20R/L24I/M36I/M46L/I54V/I62V/L63P/K70Q/V82A/L89M in protease encoding region infected in human PHA-PBC assessed as inhibition of p24 Gag protein production by ELISA; type: functional, organism-based; conditions: Human immunodeficiency virus 1, C; how it was run: as §2
[13] = system: Human immunodeficiency virus 1; assay: Antiviral activity against HIV1 ERS104pre infected in human PHA-PBC assessed as inhibition of p24 Gag protein production by ELISA; type: functional, organism-based; conditions: Human immunodeficiency virus 1, ERS104pre
How it was run: (§3)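 Phytohemagglutinin-stimulated PBMs (10^6/ml) infected with 50 TCID50s of each primary isolate, cultured with or without drug in 10-fold serial dilutions. On day 7, supernatant p24 Gag was measured by automated chemiluminescent enzyme immunoassay. Triplicate.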

[14] = system: Human immunodeficiency virus 1; assay: Antiviral activity against HIV1 NL4-3 harboring L10F/V32I/M46I/I54M//A71V/I84V amino acid substitution in protease encoding region infected in human MT4 cells assessed as inhibition of p24 Gag protein production selected at 5 uM of amprenavir by ELISA; type: functional, organism-based; conditions: Human immunodeficiency virus 1, NL4-3, MT4
How it was run: (§4)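 Cell-free passage used day-7 supernatants. Variants were then tested in MT-4 cells (10^5/ml) with 100 TCID50s, with or without drug, at 37°C. Day-7 p24 Gag was read by chemiluminescent immunoassay; EC50 vs drug-free control; triplicate.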

[15] = system: Human immunodeficiency virus 1; assay: Antiviral activity against HIV1 NL4-3 infected in human MT4 cells assessed as inhibition of p24 gag protein production by ELISA; type: functional, organism-based; conditions: Human immunodeficiency virus 1, NL4-3, MT4
How it was run: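 MT-4 cells (10^5/ml) were infected with 100 TCID50s of HIV-1 and cultured at 37°C with or without various drug concentrations. On day 7, supernatant p24 Gag was measured by automated chemiluminescent enzyme immunoassay. […] Assays were run in triplicate.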

[16] = system: Human immunodeficiency virus 1; assay: Antiviral activity against HIV1 NL4-3 harboring L10F/M46I/I54V/V82A amino acid substitution in protease encoding region infected in human MT4 cells assessed as inhibition of p24 Gag protein production selected at 1 uM of Lopinavir by ELISA; type: functional, organism-based; conditions: Human immunodeficiency virus 1, NL4-3, MT4; how it was run: as §4
[17] = system: Human immunodeficiency virus 1; assay: Antiviral activity against HIV1 NL4-3 harboring L10F/L33F/M46I/I47V/Q58E/V82I/I84V/I85V amino acid substitution in protease encoding region infected in human MT4 cells assessed as inhibition of p24 Gag protein production selected at 5 uM of GRL-02031 by ELISA; type: functional, organism-based; conditions: Human immunodeficiency virus 1, NL4-3, MT4; how it was run: as §4
[18] = system: Human immunodeficiency virus; assay: Antiviral activity against HIV1 LAI infected in human MT2 cells after 7 days by MTT assay; type: functional, organism-based; conditions: Human immunodeficiency virus 1, LAI, MT2, 168 h
[19] = system: Human immunodeficiency virus 1; assay: Antiviral activity against HIV1 A harboring L10I/I15V/E35D/N37E/K45R/I54V/L63P/A71V/V82T/L90M/I93L/C95F in protease encoding region infected in human PHA-PBC assessed as inhibition of p24 Gag protein production by ELISA; type: functional, organism-based; conditions: Human immunodeficiency virus 1, A; how it was run: as §3
[20] = system: Human immunodeficiency virus 1; assay: Ratio of EC50 for HIV1 G harboring L10I/V11I/T12E/I15V/L19I/R41K/M46L/L63P/A71T/V82A/L90M in protease encoding region to EC50 for HIV1 ERS104pre; type: functional
[21] = system: Human immunodeficiency virus 1; assay: Ratio of EC50 for HIV1 JSL harboring L10I/L24I/L33F/E35D/M36I/N37S/M46L/I54V/R57K/I62V/L63P/A71V/G73S/82A in protease encoding region to EC50 for HIV1 ERS104pre; type: functional
[22] = system: Human immunodeficiency virus 1; assay: Ratio of EC50 for HIV1 MM harboring L10I/K43T/M46L/I54V/L63P/A71V/V82A/L90M/Q92K in protease encoding region infected to EC50 for HIV1 ERS104pre; type: functional
[23] = system: Human immunodeficiency virus 1; assay: Ratio of EC50 for HIV1 A harboring L10I/I15V/E35D/N37E/K45R/I54V/L63P/A71V/V82T/L90M/I93L/C95F in protease encoding region to EC50 for HIV1 ERS104pre; type: functional
[24] = system: Human immunodeficiency virus 1; assay: Ratio of EC50 for HIV1 C harboring L10I/I15V/K20R/L24I/M36I/M46L/I54V/I62V/L63P/K70Q/V82A/L89M in protease encoding region to EC50 for HIV1 ERS104pre; type: functional
[25] = system: Human immunodeficiency virus 1; assay: Ratio of EC50 for HIV1 TM harboring L10I/K14R/R41K/M46L/I54V/L63P/A71V/V82A/L90M/I93L in protease encoding region to EC50 for HIV1 ERS104pre; type: functional
How it was run: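 PHA-stimulated PBMs (10^6/ml) infected with 50 TCID50s of primary HIV-1 isolate and cultured with 10-fold serial drug dilutions. Day 7 supernatant p24 Gag measured by chemiluminescent enzyme immunoassay. […] Triplicate. Ratio is resistant isolate EC50 over reference isolate EC50.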

[26] = system: Human immunodeficiency virus 1; assay: Ratio of EC50 for HIV1 B harboring L10I/I15V/E35D/N37E/K45R/I54V/L63P/A71V/V82T/L90M/I93L/C95F in protease encoding region to EC50 for HIV1 ERS104pre; type: functional

Row | Structure (SMILES) | EC50 [1] | EC50 [2] | EC50 [3] | EC50 [4] | EC50 [5] | EC50 [6] | EC50 [7] | EC50 [8] | EC50 [9] | EC50 [10] | EC50 [11] | EC50 [12] | EC50 [13] | EC50 [19] | other results
1 | Cc1cccc(C)c1OCC(=O)N[C@@H](Cc1ccccc1)[C@@H](O)C[C@H](Cc1ccccc1)NC(=O)[C@H](C(C)C)N1CCCNC1=O [LOPINAVIR] | 0.025 µM | > 1 µM | 0.74 µM | 0.29 µM | 0.23 µM | 0.11 µM | 0.62 µM | 0.13 µM | 0.25 µM | 0.029 µM | 0.7 µM | 0.46 µM | – | – | –
2 | CC(C)c1nc(CN(C)C(=O)N[C@H](C(=O)N[C@@H](Cc2ccccc2)C[C@H](O)[C@H](Cc2ccccc2)NC(=O)OCc2cncs2)C(C)C)cs1 [RITONAVIR] | 0.14 µM | > 1 µM | > 1 µM | 0.08 µM | > 1 µM | > 1 µM | > 1 µM | > 1 µM | > 1 µM | 0.036 µM | > 1 µM | > 1 µM | 0.036 µM | > 1 µM | EC50 [14]: > 1 µM; EC50 [15]: 0.021 µM; EC50 [16]: > 1 µM; EC50 [17]: 0.26 µM; EC50 [18]: 0.038 µM
3 | Cc1cn([C@H]2C[C@H](N=[N+]=[N-])[C@@H](CO)O2)c(=O)[nH]c1=O [ZIDOVUDINE] | – | – | 0.18 µM | – | 0.89 µM | – | 0.45 µM | 0.6 µM | > 1 µM | 0.016 µM | – | 0.28 µM | 0.005 µM | 0.12 µM | Ratio EC50 [20]: >120; Ratio EC50 [21]: 36; Ratio EC50 [22]: 90; Ratio EC50 [23]: 24; Ratio EC50 [24]: 56; Ratio EC50 [25]: 178; Ratio EC50 [26]: 200
